Experimental data published in ChEMBL document CHEMBL1143670, “An adamantyl-substituted retinoid-derived molecule that inhibits cancer cell growth and angiogenesis by inducing apoptosis and binds to small heterodimer partner nuclear receptor: effects of modifying its carboxylate group on apoptosis, proliferation, and protein-tyrosine phosphatase activity” (J Med Chem, 2007).
Calls of active or inactive are those of the source. No cut-off for these calls is given here.

How the values were obtained:
MDA-MB-231 [1] = experiment: Growth inhibition of retinoid-resistant MDA-MB-231 cells at 1 uM relative to control; format: functional; conditions: Homo sapiens
How it was run: (§1)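 Cells seeded at 2 × 10^3 per well for H292 and DU-145 (RPMI-1640, 10% FBS) or 4 × 10^3 for MDA-MB-231 (DMEM, 10% FBS), 37 °C, 6% CO2. After 24 h attachment, treated 72 h with compound in Me2SO (0.1% final); media and compound renewed at 48 h. Viable cells by MTS reduction; triplicates per concentration.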

[2] = Growth inhibition of retinoid-resistant H292 cells at 1 uM relative to control; format: functional; conditions: Homo sapiens, NCI-H292; how it was run: as §1
[3] = Growth inhibition of primary HMVE cells after 72 hrs; format: functional, cell-based; conditions: Homo sapiens
How it was run: (§2)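 Primary HMVE cells, 1 × 10^4 per well in EGM-MV medium, incubated 1 h at 37 °C. Compound in Me2SO added, or Me2SO alone (0.5% final). After 72 h at 37 °C, cells detached with trypsin/EDTA and counted by hemocytometer; three replicates.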

DU-145 [4] = experiment: Growth inhibition of retinoid-resistant DU145 cells after 72 hrs; format: functional, cell-based; conditions: Homo sapiens, DU-145, 72 h; how it was run: as §1
[5] = Inhibition of HMVE cell proliferation at 0.5 uM relative to control; format: functional; conditions: Homo sapiens
[6] = Induction of apoptosis in HMVE cells at 0.5 uM after 20 hrs relative to adriamycin; format: functional, Homo sapiens
How it was run: (§3)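 HMVE cells (6 × 10^4 per well) seeded in EGM-MV, incubated 6 h at 37 °C. Then treated 20 h with compound (10–500 nM), 1.0 µM doxorubicin or Me2SO (0.5% final). Cytoplasmic histone-associated DNA fragments in lysate supernatant measured by Cell Death Detection ELISA; triplicates.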

[7] = Antiproliferative activity against HMVE cells; format: functional, cell-based; conditions: Homo sapiens
KG-1 [8] = experiment: Inhibition of cell proliferation in retinoid-resistant KG1 cells at 1 uM after 48 hrs relative to control; format: functional; conditions: Homo sapiens, KG-1, 48 h
How it was run: (§4)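 KG-1 cells grown in RPMI-1640 with 5% heat-inactivated FBS and gentamycin, seeded in 3 mL medium plus 5% FBS, incubated overnight. Compound then added in Me2SO (0.1% final), cells incubated for the stated time, harvested and counted by hemocytometer.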

KG-1 [9] = experiment: Induction of apoptosis in retinoid-resistant KG1 cells at 5 uM after 48 hrs; format: functional, Homo sapiens
How it was run: (§5)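 Apoptotic cells scored by acridine orange staining. KG-1, HL-60R or MDA-MB-231 cells seeded in medium with 5% FBS, incubated overnight, then exposed to compound in Me2SO (0.1% final) for the stated time.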

HMVE [10] = experiment: Induction of apoptosis in HMVE cells assessed as increase in oligonucleosome levels after 20 hrs by ELISA; format: functional, cell-based; conditions: Homo sapiens; how it was run: as §3
KG-1 [11] = experiment: Induction of apoptosis in retinoid-resistant KG1 cells at 1 uM after 48 hrs; format: functional, Homo sapiens; how it was run: as §5
DU-145 [12] = experiment: Growth inhibition of retinoid-resistant DU145 cells at 1 uM relative to control; format: functional; conditions: Homo sapiens; how it was run: as §1
HMVE [13] = experiment: Inhibition of HMVE cell migration through Matrigel after 5 hrs; format: functional, cell-based; conditions: Homo sapiens
How it was run: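 Transwell inserts (8 µm pores) with undersides coated with Matrigel (30 µg/mL), blocked with 1% BSA. HMVE cells from 80% confluent cultures, released enzyme-free, were placed in inserts with compound (0.05–500 nM) or Me2SO (0.01% final). After 5 h at 37 °C, cells on underside fixed, stained with Diff-Quick and counted in three high-power fields per well; mean ± SD of three replicates.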

MDA-MB-231 [14] = experiment: Growth inhibition of retinoid-resistant MDA-MB-231 cells after 72 hrs; format: functional, cell-based; conditions: Homo sapiens, MDA-MB-231, 72 h; how it was run: as §1
KG-1 [15] = experiment: Inhibition of cell proliferation in retinoid-resistant KG1 cells after 48 hrs; format: functional, cell-based; conditions: Homo sapiens, KG-1, 48 h; how it was run: as §4
[16] = Growth inhibition of retinoid-resistant H292 cells after 72 hrs; format: functional, cell-based; conditions: Homo sapiens, NCI-H292, 72 h; how it was run: as §1
[17] = molecular target: T1, Nuclear receptor subfamily 0 group B member 2 (Homo sapiens) (UniProt Q15466); experiment: Displacement of [5,5'-3H2]AHPN from recombinant human GST-SHP partner nuclear orphan receptor at 50 uM
T1 sequence (whole entry): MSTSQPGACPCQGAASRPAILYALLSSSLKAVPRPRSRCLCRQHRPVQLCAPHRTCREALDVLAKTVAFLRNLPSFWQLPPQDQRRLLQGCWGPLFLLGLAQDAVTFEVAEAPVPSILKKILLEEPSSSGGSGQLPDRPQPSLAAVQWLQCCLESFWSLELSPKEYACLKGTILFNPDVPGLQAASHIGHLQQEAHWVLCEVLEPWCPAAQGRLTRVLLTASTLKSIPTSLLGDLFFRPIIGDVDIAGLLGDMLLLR
How it was run: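 GST–human SHP fusion (150–500 ng) on glutathione-Sepharose beads preincubated on ice 45 min with unlabeled compound (50 µM final) in 0.4 mL binding buffer. [5,5′-3H2]AHPN (5 nM final) then added for 2 h at 4 °C. Beads washed, counted by scintillation directly or after elution with 50 mM NaHCO3/1% SDS.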

MDA-MB-231 [18] = experiment: Induction of apoptosis in MDA-MB-231 cells at 1 uM after 96 hrs; format: functional, Homo sapiens; how it was run: as §5
HMVE [19] = experiment: Inhibition of HMVE cell tubule formation in Matrigel after 18 hrs; format: functional, cell-based; conditions: Homo sapiens
How it was run: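 Trypsinized HMVE cells (5 × 10^4 per well in EGM-MV) plated on gelled Matrigel, held 1 h at 37 °C, then exposed 18 h at 37 °C to 0.25 or 1.0 µM compound or Me2SO (0.05% final). Total tube length measured from phase-contrast images, four random fields per well, three replicates.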

KG-1 [20] = experiment: Growth inhibition of retinoid-resistant KG1 cells at 5 uM after 48 hrs; format: functional; conditions: Homo sapiens, KG-1, 48 h; how it was run: as §4
[21] = molecular target: Receptor-type tyrosine-protein phosphatase C, CD45 (Homo sapiens) (UniProt P08575); experiment: Inhibition of CD45 PTP at 10 uM relative to control by fluorescence spectrometry
Sequence of Receptor-type tyrosine-protein phosphatase C, CD45 (Homo sapiens) (P08575 whole entry, looked up): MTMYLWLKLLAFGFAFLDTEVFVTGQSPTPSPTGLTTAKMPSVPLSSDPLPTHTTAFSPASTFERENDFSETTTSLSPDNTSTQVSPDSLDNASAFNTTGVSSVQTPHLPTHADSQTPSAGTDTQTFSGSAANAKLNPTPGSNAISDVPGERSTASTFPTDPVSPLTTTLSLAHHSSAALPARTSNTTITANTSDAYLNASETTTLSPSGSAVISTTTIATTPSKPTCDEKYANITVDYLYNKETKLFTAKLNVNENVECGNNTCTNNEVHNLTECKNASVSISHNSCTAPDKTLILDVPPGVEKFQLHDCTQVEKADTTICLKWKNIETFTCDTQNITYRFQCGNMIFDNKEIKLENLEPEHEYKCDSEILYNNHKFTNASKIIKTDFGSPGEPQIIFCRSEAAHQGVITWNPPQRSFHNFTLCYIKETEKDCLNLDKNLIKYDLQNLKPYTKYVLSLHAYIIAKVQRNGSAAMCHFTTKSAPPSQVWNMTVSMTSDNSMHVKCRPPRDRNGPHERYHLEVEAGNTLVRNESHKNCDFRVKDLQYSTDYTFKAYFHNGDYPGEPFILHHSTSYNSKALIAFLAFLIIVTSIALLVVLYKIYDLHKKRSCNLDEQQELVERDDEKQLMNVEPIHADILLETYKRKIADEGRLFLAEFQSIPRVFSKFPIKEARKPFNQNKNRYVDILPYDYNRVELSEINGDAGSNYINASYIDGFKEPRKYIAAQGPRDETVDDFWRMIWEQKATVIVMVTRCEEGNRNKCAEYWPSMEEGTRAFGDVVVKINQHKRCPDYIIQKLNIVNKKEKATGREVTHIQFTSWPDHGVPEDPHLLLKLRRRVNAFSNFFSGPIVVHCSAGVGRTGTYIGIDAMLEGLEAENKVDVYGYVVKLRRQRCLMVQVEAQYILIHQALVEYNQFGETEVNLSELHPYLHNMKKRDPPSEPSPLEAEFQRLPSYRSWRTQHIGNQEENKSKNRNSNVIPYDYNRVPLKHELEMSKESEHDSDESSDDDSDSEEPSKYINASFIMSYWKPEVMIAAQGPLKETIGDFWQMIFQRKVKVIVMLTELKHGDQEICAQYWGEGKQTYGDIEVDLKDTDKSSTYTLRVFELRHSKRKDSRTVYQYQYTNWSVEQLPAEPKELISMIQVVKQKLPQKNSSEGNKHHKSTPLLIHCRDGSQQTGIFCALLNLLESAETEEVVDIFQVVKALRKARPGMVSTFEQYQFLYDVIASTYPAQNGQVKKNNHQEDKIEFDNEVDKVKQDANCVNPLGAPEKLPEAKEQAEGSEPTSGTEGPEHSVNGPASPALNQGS

[22] = Growth inhibition of primary HMVE cells at 1 uM after 72 hrs; format: functional; conditions: Homo sapiens; how it was run: as §2
[23] = molecular target: T2, Tyrosine-protein phosphatase non-receptor type 11 (Homo sapiens, UniProt Q06124); experiment: Inhibition of SHP2 PTP by fluorescence spectroscopy
T2 sequence (Q06124 whole entry): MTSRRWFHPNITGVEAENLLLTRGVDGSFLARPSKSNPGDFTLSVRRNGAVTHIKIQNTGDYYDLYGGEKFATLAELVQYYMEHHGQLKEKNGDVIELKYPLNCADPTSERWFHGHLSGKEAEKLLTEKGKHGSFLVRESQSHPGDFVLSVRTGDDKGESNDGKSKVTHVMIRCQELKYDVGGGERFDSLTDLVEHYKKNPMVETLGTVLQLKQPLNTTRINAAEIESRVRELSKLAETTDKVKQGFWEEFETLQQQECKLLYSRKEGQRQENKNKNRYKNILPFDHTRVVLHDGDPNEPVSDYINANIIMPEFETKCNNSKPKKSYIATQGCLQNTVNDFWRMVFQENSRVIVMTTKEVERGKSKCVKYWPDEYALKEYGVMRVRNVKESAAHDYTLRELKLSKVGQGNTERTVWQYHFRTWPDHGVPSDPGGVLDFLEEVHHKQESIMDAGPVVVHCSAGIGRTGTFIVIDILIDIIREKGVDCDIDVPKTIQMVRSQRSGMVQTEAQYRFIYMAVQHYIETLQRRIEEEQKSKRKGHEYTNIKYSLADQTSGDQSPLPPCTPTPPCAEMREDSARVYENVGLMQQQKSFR

MDA-MB-231 [24] = experiment: Induction of apoptosis in retinoid-resistant MDA-MB-231 cells at 2 uM after 96 hrs; format: functional, Homo sapiens

Row | Compound | inhibition at 1 µM (MDA-MB-231 [1]) [%] | inhibition at 1 µM [2] [%] | IC50 (DU-145 [4]) [nM] | inhibition at 1 µM (KG-1 [8]) [%] | Activity (KG-1 [9]) [%] | Activity (KG-1 [11]) [%] | inhibition at 1 µM (DU-145 [12]) [%] | IC50 (MDA-MB-231 [14]) [nM] | IC50 (KG-1 [15]) [nM] | IC50 [16] [nM] | Activity [17] [%] | inhibition at 5 µM (KG-1 [20]) [%] | other results
1 | O=C(O)/C=C/c1ccc(-c2ccc(O)c(C34CC5CC(CC(C5)C3)C4)c2)c(Cl)c1 | 32 | 79 | 500 | 44 | 55 | 30 | 76 | 1800 | 300 | 400 | 87 | 67 | IC50 [3]: 300 nM; inhibition at 0.5 µM [5]: 60%; Activity [6]: 64%; IC50 [7]: 300 nM; Activity (HMVE [10]): Dose-dependent effect; Activity (HMVE [13]): inactive; Activity (MDA-MB-231 [18]): 43%; Activity (HMVE [19]): inactive
2 | O=C1NC(=O)/C(=C/c2ccc(-c3ccc(O)c(C45CC6CC(CC(C6)C4)C5)c3)c(Cl)c2)S1 | 0 | 17 | 3700 | 28 | 10 | 8 | 17 | 18000 | 14000 | 3600 | 37 | 41 | inhibition [21]: 53%; inhibition at 1 µM [22]: 30%; IC50 [23]: 2200 nM
3 | O=C(O)c1cccc2c(-c3ccc(O)c(C45CC6CC(CC(C6)C4)C5)c3)cccc12 | – | – | – | – | – | – | – | – | – | – | – | – | Activity (MDA-MB-231 [24]): 4%
